High-throughput results: PubChem BioAssay, several laboratories
Shown are actives, neighbours in structure and some others; about 1.9% of the full set was active somewhere.
LANA-H2A inh – blockers of LANA interaction with H2A/H2B – biochemical, FP readout, HTS, primary screen; Protein LANA1 (Human herpesvirus 8 type P (isolate GK18)), Q9QR71; cell-free LANA-H2A/H2B peptide, fluorescence polarization; inhibition, % (no concentration beside the values); 320,000 compounds, 0.6% hits; AID 2629, 2010; in the data active = inhibition mostly above about 10%, no sharp cut-off; inactive = mostly below about 6.7%
RanGTP-Impb inh – inhibitors of RanGTP-importin-beta interaction, primary screen, biochemical, FRET, CFP-Ran, YFP-importin-beta, homogeneous; Ran GTPase (GTP-bound) - importin-beta complex; cell-free CFP-Ran/YFP-importin-beta FRET ratio; inhibition, % (test concentration not listed); 300,000 compounds, 1.1% hits; AID 2216, 2009;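 active = more than half of the replicate wells show a fall in the fluorescence ratio signal beyond about 16%, limit read from the data, passing the limit was not always enough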;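 also: 0% = DMSO wells and 100% = Ran loaded with GDP instead of GTP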
Runt-CBFb FRET – inhibitors of RUNX1 Runt–CBFb binding, primary screen, biochemical, FRET, Cerulean-Runt, Venus-CBFb, uHTS; Runt-related transcription factor 1 (Homo sapiens) + Core-binding factor subunit beta …; Cerulean-Runt/Venus-CBFb FRET ratio 530/480, 1 h; inhibition, % at 20 µM; 220,000 compounds, 0.46% hits; AID 1496, 2009;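 active = inhibition over about 50% at 20 µM in the single-dose screen, limit read from the data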;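 also: 0% = DMSO wells and 100% = excess unlabeled CBFb competitor control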
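test system = Cerulean-Runt domain fusion protein, energy donor | probe or stimulus = Venus-CBFb binding partner, 100 nM | incubation = two 1 h room-temperature incubations shielded from light | detection = fluorescence energy transfer, 422 nm excitation, 530/480 nm emission | measure = loss of energy transfer signal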
Runt-SMMHC FRET – inhibitors of RUNX1 Runt–CBFb-SMMHC binding, primary screen, biochemical, FRET, Cerulean-Runt, Venus-CBFb-SMMHC, uHTS | 220,000 compounds, 0.74% hits | Runt-related transcription factor 1 (Homo sapiens) + Core-binding factor subunit beta … | inhibition, % at 20 µM | Cerulean-Runt/Venus-CBFb-SMMHC FRET ratio 530/480, 1 h;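 active = mean inhibition across duplicate retests at 20 µM reaching about 50%, limit read from the data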;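 also: 0% = DMSO wells and 100% = wells with excess untagged CBFb-SMMHC; inhibitors lower the FRET ratio by blocking Runt binding to CBFb-SMMHC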
HDAC3 inhib – HDAC3 deacetylase inhibitors, primary screen, biochemical, fluorescence, cell-free homogeneous; recombinant HDAC3, fluorogenic peptide/trypsin coupled; Histone deacetylase 3 (Homo sapiens), O15379; inhibition, % at 8.3 µM; 320,000 compounds, 0.15% hits; in the data active = inhibition above about 26%, passing the limit was not always enough
Target sequence (O15379 whole entry, looked up): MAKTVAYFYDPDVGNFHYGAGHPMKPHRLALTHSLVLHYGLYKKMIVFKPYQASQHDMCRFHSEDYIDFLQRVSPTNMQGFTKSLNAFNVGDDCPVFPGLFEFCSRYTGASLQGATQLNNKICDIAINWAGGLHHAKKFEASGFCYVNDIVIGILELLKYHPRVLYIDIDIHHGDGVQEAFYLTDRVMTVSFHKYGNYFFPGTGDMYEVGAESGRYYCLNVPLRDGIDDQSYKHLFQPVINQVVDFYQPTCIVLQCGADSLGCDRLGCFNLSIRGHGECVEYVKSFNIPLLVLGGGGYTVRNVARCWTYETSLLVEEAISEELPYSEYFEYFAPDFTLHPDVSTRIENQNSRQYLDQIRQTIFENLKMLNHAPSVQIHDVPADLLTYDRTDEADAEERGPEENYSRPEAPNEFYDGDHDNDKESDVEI
CaV13 FRET inh – Primary screen for inhibitors of IQ motif and Ca2+-dependent inactivation inhibitor domain binding in CACNA1D, Förster resonance energy transfer in living cells, …; HEK cells, CFP/YFP FRET ICDI-IQ, plate reader, 10 min; percent FRET-ratio fall versus neutral wells; AID 743397; 340,000 compounds, 0.098% hits; inhibition, % at 12.3 µM;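 active = mean replicate inhibition of at least 30% and at least 1% of replicates passing that level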;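 also: 0% = median of the neutral control wells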
YIC FRET counter – YIC intramolecular FRET probe signal interference, dose response, counter-screen for RanGTP-importin-beta inhibitor project, biochemical, fluorescence FRET; IC50, µM; Purified YIC probe, intramolecular FRET ratio YFP/CFP; 1,000 compounds, 40% hits; shares compounds with RanGTP-Impb inh;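 active = fitted half-maximal inhibitory concentration no more than tenfold above the top dose tested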
* = called active by the depositor; nt = no result shown.

SMILES	LANA-H2A inh	RanGTP-Impb inh	Runt-CBFb FRET	Runt-SMMHC FRET	HDAC3 inhib	CaV13 FRET inh	YIC FRET counter
O=C1c2c(-c3ccc(Br)cc3)noc2CCN1Cc1cn(C2CCCC2)nn1	nt	nt	nt	nt	nt	-15.6	nt
COC(=O)c1ccc2nc(NC(=O)C(C)(C)C)sc2c1	-4.9	20.2*	-1.7	0.0	4.8	-3.9	>50
Cc1ccc2cc(CN(CC3CCCO3)C(=S)Nc3ccccc3)c(=O)[nH]c2c1C (stereo not given)	4.2	17.8*	-0.4	1.2	8.8	-2.7	>50
COc1ccc(OC)c(Nc2c3ccccc3nc3ccccc23)c1	-2.2	32.5*	nt	nt	-1.4	-2.1	>50
Cc1cc(NS(=O)(=O)c2ccc(NC(=O)C(C)Oc3ccc(C(C)C)cc3)cc2)no1 (stereo not given)	-0.1	0.1	nt	nt	1.0	-3.6	nt
CCOC(=O)c1sc(NC(=O)CS(=O)(=O)c2ccc(C)cc2)nc1C	-3.8	2.2	nt	nt	-1.6	-3.0	nt
COCc1cc(CN2CCN(C)CC2)c(O)c2ncccc12	-4.4	26.0*	0.4	-14.0	1.3	-3.9	>50
Cc1ccccc1-n1c(SCC(=O)NC2CCS(=O)(=O)C2)nc2ccccc2c1=O (stereo not given)	nt	nt	nt	nt	nt	-6.8	nt
O=C(NC(Cc1ccccc1)C(=O)NCCc1ccccn1)c1cccs1 (stereo not given)	-5.0	3.9	nt	nt	-4.8	-19.7	nt
NC(=O)N/N=C/c1ccccc1OC(=O)c1cc2ccccc2oc1=O	-3.1	18.2*	nt	nt	4.7	-6.3	>50
N#Cc1c(N)nc2c(c1-c1ccc(F)cc1)CCC2	4.4	20.9*	19.3	29.0	4.5	-4.1	9.91*
CCc1nc(NCc2ccccc2)c(C#N)c2c1CCCC2	5.9	5.7	-3.2	-2.3	7.3	7.8	nt
COC(=O)CCC(=O)OC1(C)C(=O)C=C2C=C(C3CC3)N(Cc3ccc(OC)cc3)C=C2C1=O (stereo not given)	3.6	20.2*	16.8	20.9	5.1	-11.6	19.5*
O=C(NCC1COCCO1)c1cc(COc2c(F)cccc2F)on1 (stereo not given)	3.2	1.9	nt	nt	-9.1	-6.1	nt
COc1cc2c(cc1NC(=S)Nc1cccc3ccccc13)oc1ccccc12	-1.5	17.6*	8.0	2.6	-3.1	-5.9	>50
CC(C)CN(Cc1c(O)ccc2ccccc12)CC(C)C	5.4	20.2*	8.2	-2.1	4.2	-5.1	>50
COC(=O)c1cc2c(c3c4cc(OC)ccc4n(S(=O)(=O)c4ccc(OC)cc4)c13)C(=O)N(Cc1ccccc1)C2	nt	nt	nt	nt	nt	-7.5	nt
CCOc1ccc(C(C)=O)cc1CN1C(=O)NC2(CCCCCCC2)C1=O	nt	-2.5	1.7	-2.5	nt	-1.4	nt
Cc1ccc(Cn2c(=N)c(C(=O)NC3CCCC3)cc3c(=O)n4ccccc4nc32)cc1	12.9	-0.7	nt	nt	-11.7	nt	nt
COc1ccc(S(=O)(=O)n2nc(OC(C)=O)cc2N)cc1	3.2	0.5	2.5	-1.4	1.7	-10.4	nt
CCS(=O)(=O)c1ccc(S(=O)(=O)CC)s1	0.3	36.1*	-1.2	-0.5	-1.7	-5.8	>50
Cc1c(CCC(=O)NC2CC2)c(=O)oc2c(C)c(O)ccc12	-0.7	27.1*	nt	nt	-18.9	nt	19.9*
Cn1cnnc1SCC(=O)c1cc2ccccc2oc1=O	-0.3	18.0*	13.0	5.1	4.1	-8.4	>50
COc1ccc(C2=NOC(C)(c3nnc(-c4ccc(Cl)cc4)o3)C2)cc1 (stereo not given)	-2.1	2.6	nt	nt	-1.8	-9.2	nt
